“And” between values parts separate entries of the source, which are not always exact repeats. Identical values can stand only once. “Also recorded” adds a separate entry of the source. Like-named read-outs stand apart in the source and are kept apart here.

The values below come from paper PMC6957770 (Biochemical Journal, 2020).

The target of test [1] is T1, PilBN (Chloracidobacterium thermophilum, UniProt G2LDI3).
T1 sequence (G2LDI3 1-146): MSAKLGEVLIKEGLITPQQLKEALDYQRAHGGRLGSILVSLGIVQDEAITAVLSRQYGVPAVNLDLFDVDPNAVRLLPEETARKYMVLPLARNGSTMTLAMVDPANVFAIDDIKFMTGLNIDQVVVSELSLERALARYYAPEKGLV
Kind of test: ITC ligand binding to PilBN. The settings on record: for binding detected by ITC: 30 μM PilBN, Supplementary Figure S4A,B. In short, it runs like this:
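ITC at 25 °C, 300 rpm stirring. His-tagged PilBN (expressed in E. coli BL21(DE3)) was purified by Ni-NTA and size exclusion, dialysed into activity buffer, and set at 30 μM final in the cell. Syringe held 0.5 mM cdG, given as one 0.4 μl and 29 × 1 μl injections 150 s apart. Buffer-only heats were subtracted. Fit used a single-set-of-identical-sites model; ≥3 independent runs.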
(In general: ITC needs no label: the signal is the heat of the interaction.)

The target in test [2] is T2, PilBΔN (Chloracidobacterium thermophilum, UniProt G2LDI3).
T2 sequence (G2LDI3 140-614): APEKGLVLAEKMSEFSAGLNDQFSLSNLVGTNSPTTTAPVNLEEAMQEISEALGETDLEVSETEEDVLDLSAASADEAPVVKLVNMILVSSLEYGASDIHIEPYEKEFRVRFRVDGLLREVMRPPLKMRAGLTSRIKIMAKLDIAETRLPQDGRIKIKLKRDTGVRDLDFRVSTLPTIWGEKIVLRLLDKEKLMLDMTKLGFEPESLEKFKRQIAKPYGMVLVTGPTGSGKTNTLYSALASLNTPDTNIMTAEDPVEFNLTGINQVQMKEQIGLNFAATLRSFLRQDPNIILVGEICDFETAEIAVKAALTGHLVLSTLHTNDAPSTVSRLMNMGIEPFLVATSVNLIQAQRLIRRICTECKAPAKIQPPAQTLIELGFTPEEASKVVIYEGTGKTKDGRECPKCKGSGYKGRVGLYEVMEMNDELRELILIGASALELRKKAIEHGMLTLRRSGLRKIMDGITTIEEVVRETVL
As to the kind of experiment: ITC ligand binding to PilBΔN. The note with it: for ΔG / ΔH / N, number of ligand binding sites per protein: ITC; for ΔG / ΔH: 25 °C; for N, number of ligand binding sites per protein: per PilBΔN hexamer.

The target of test [3] is T3, Full-length PilB (CtPilB) (Chloracidobacterium thermophilum, UniProt G2LDI3).
T3 sequence (G2LDI3 1-614): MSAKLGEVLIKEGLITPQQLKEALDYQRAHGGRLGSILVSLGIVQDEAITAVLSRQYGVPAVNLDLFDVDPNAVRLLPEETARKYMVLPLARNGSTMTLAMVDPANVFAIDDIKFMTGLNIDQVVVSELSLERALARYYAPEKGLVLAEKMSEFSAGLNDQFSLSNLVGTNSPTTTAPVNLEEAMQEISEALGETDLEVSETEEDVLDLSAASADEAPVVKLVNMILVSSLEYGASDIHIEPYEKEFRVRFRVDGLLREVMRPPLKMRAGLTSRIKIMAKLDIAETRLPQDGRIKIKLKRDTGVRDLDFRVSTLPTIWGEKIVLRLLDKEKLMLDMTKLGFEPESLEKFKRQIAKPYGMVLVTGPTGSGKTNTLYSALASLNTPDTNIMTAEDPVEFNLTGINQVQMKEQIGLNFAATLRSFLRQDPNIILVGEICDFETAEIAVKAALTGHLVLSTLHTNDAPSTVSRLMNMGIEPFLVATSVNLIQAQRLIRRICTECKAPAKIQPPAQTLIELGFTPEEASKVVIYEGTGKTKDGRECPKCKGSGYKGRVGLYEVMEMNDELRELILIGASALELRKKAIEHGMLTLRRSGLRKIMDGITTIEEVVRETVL
Kind of test: ITC ligand binding to full-length PilB with or without effector. The note with it: for N, number of ligand binding sites per protein: per PilB hexamer. In short, it runs like this:
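ITC at 25 °C using full-length hexameric PilB (expressed in E. coli XL1-Blue; Ni-NTA/SEC) dialysed into activity buffer. cdG runs: 5.3 μM protein, 0.5 mM cdG, one 0.4 μl then 29 × 1 μl injections, 150 s apart. ATPγS/ADP runs: 15 μM protein, 1 mM titrant, one 0.4 μl then 39 × 1 μl injections, 120 s apart. Optional effector pre-incubation: 15 min on ice (cdG 100 μM; ATPγS/ADP 50 μM). Buffer-only heats subtracted; single-site fit.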

Test [4] has as its system full-length CtPilB ATPase. As to the kind of experiment: Malachite green-based ATPase assay of full-length CtPilB in the presence of cdG. It counts as biochemical, Chloracidobacterium thermophilum. In short, it runs like this: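 Full-length PilB (75 nM) ATPase was read by malachite green phosphate endpoint after 15 min at 54 °C in activity buffer, with cdG at 0, 2 or 200 μM. Kinetic runs used 0.5 and 1.0 mM ATP with or without cdG. No-protein ATP blanks served as controls.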

In test [5] the test system is VcMshE. The note with it: in vitro; cited from earlier work.
Test [6] has as its target PilBΔN (truncated CtPilB without the first 139 residues) (Chloracidobacterium thermophilum). Kind of test: SEC.

Turning to `Nc1nc2c(ncn2[C@@H]2O[C@@H]3COP(=O)(O)O[C@H]4[C@@H](O)[C@H](n5cnc6c(=O)[nH]c(N)nc65)O[C@@H]4COP(=O)(O)O[C@H]3[C@H]2O)c(=O)[nH]1` [cdG, cyclic-di-GMP], the Kd in test [1] is 0.107 ± 0.014 µM; in test [3] (apparent dissociation constant KD, ITC, 25 °C, no effector, 5.3 μM PilB) it was 0.053 ± 0.01 µM. Further, the ΔG in test [1] (ITC, 25 °C, no effector) is -9.5 kcal/mol; in test [3] (effector ADP 50 μM) it was -10.6 kcal/mol. Besides, the ΔH in test [1] (ITC, 25 °C, no effector) is -7.4 ± 0.5 kcal/mol; in test [3] (ITC, 25 °C, no effector), -14.5 kcal/mol and -14.5 ± 0.13 kcal/mol; in test [3] (effector ADP 50 μM), -12.0 ± 0.09 kcal/mol; in test [3] (effector ATPγS 50 μM), -14.0 ± 0.3 kcal/mol. Further, in test [1] (ITC, 25 °C, no effector), the “−TΔS” value was -2.1 kcal/mol. Besides, the “N, number of ligand binding sites per protein” value (“N, number … per protein” for short) in test [1] (ITC, no effector, PilBN monomer) is 1.09±0.03; in test [3] (ITC, no effector), 5.83±0.01; in test [3] (effector ADP 50 μM), 5.94±0.09; in test [3] (effector ATPγS 50 μM), 6.33±0.08. The “binding detected by ITC” value in test [2] (5.3 μM PilBΔN, Supplementary Figure S4C) is “Nor was there any detectable binding”. In test [4] (cdG 0, 2 or 200 μM, ATP 0.5 and 1.0 mM, Supplementary Figure S5), the “effect on ATPase activity, kinetic assay” value is reported as “not statistically significant; also recorded: did not affect”. The “effect on ATPase activity, endpoint assay” value in test [4] (cdG at 0, 2 and 200 μM, data not shown) is on record as “no difference”. Moreover, the “effect of cdG on ATPase activity” value in test [5] is reported as “only to a very limited extent”.
As to `Nc1ncnc2c1ncn2[C@@H]1O[C@H](COP(=O)(O)OP(=O)(O)OP(=O)(O)O)[C@@H](O)[C@H]1O` [ATP], in test [3] (ITC with ATP, hydrolysis interferes), the “N, stoichiometry per PilB hexamer” value came to 2.
For `Nc1ncnc2c1ncn2[C@@H]1O[C@H](CO[P@](=O)(O)O[P@](=O)(O)O[P@@](=O)(O)S)[C@@H](O)[C@H]1O` [ATPγS], the “binding detected by ITC” value in test [1] is listed as “no detectable binding; also recorded: without detectable binding”. For the same molecule, the Kd in test [2] is 5.2 ± 0.7 µM; in test [3] (apparent dissociation constant KD, ITC, 25 °C, no effector, 15 μM PilB), 3.8 ± 0.5 µM. Moreover, the ΔG was -7.2 kcal/mol in test [2] (no effector); -7.4 kcal/mol in test [3] (ITC, 25 °C, no effector); -7.4 kcal/mol in test [3] (effector cdG 100 μM). Further, the ΔH in test [2] (no effector) was -11.5 kcal/mol and -11.5 ± 0.6 kcal/mol; in test [3] (ITC, 25 °C, no effector), -10.3 ± 0.3 kcal/mol; in test [3] (effector cdG 100 μM) it was -10.3 ± 0.3 kcal/mol. Also, the “N, number … per protein” value in test [2] (no effector) is 2.42±0.07; in test [3] (ITC, no effector), 2.8 and 2.8±0.06; in test [3] (effector cdG 100 μM), 2.91±0.04. In addition, in test [2] (PilBΔN versus full-length PilB, no effector), the “KD for PilBΔN higher than KD for full-length PilB” value is approximately 40%.
As to `Nc1ncnc2c1ncn2[C@@H]1O[C@H](COP(=O)(O)OP(=O)(O)O)[C@@H](O)[C@H]1O` [ADP], the “binding detected by ITC” value in test [1] was “no detectable binding; also recorded: without detectable binding”. Also, the ΔG in test [2] (no effector) is -7.0 kcal/mol; in test [3] (ITC, 25 °C, no effector), -7.3 kcal/mol; in test [3] (effector cdG 100 μM), -6.9 kcal/mol. For the same molecule, the ΔH is -16.2 kcal/mol and -16.2 ± 0.4 kcal/mol in test [2] (no effector); -15.4 kcal/mol and -15.4 ± 1.0 kcal/mol in test [3] (ITC, 25 °C, no effector); -46.2 kcal/mol and -46.2 ± 1.6 kcal/mol in test [3] (effector cdG 100 μM). Moreover, the “N, number … per protein” value in test [2] (no effector) is reported as 2.20±0.03; in test [3] (ITC, no effector), 2.20±0.02; in test [3] (effector cdG 100 μM) it was 1.79±0.06. For the same molecule, in test [3] (read-out: apparent dissociation constant KD, ITC, 25 °C, no effector, 15 μM PilB), the Kd came to 4.3 ± 1 µM.
Usually stoichiometry N stands for the number of molecules, sites or subunits per partner or assembly. In turn, “PilBΔN (truncated CtPilB without the first 139 residues) (from UniProt A0ABV9NNI3 140-574) (domain or fragment)” registered a stoichiometry N in test [6] of 6.
